Test results as given in ChEMBL document CHEMBL1123966, “Ring-substituted [1,2-bis(4-hydroxyphenyl)ethylenediamine]dichloroplatinum (II) complexes: compounds with a selective effect on the hormone-dependent mammary carcinoma” (1988).
Where “and” joins values, the source holds several entries; their conditions need not be identical. Equal entries are not always repeated.

What was measured:
[1] = Cell growth inhibition of MXT-ER- breast cancer cells at a dose of 13.4 mg/kg; type: functional, organism-based; parameters: dose 13.4 mg/kg; conditions: Mus musculus, Cancer cell lines
Method in brief: (§1)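 Hormone-independent MXT mammary carcinoma (ER−) in mice. Equimolar doses (2 × 10⁻⁵ M/kg) were given sc three times a week (Mon, Wed, Fri) in polyethylene glycol 400/H₂O (1:1), or in olive oil for some agents. Median tumor area was measured at the end of a 2-week therapy and expressed as T/C %.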

[2] = Cell growth inhibition of MXT-ER+ breast cancer cells at a dose of 13.4 mg/kg; type: functional, organism-based; parameters: dose 13.4 mg/kg; conditions: Mus musculus, Cancer cell lines
Method in brief: (§2)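 Hormone-dependent MXT mammary carcinoma (ER+) model. Equimolar doses (2 × 10⁻⁵ M/kg) were given sc three times weekly (Mon, Wed, Fri) as a solution or suspension in polyethylene glycol 400/H₂O (1:1); some agents were given in olive oil. Median tumor weight was taken at the end of 6 weeks of therapy and given as T/C %. Significance was tested by the Wilcoxon-Mann-Whitney U test.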

Mus musculus [3] = experiment: Median tumor weight of MXT ER+ determined at the end of 6 week therapy at a dose of 13.4 mg/kg; type: functional, organism-based; parameters: dose 13.4 mg/kg
Method in brief: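 BDF1 mice with hormone-dependent MXT mammary carcinoma (ER+). Equimolar dosing at 2 × 10⁻⁵ M/kg, given sc three times a week (Mon/Wed/Fri) for 6 weeks as a solution or suspension in PEG 400/H₂O 1:1. Median tumor weight was taken at the end of therapy; U test (Wilcoxon, Mann, Whitney).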

MDA-MB-231 [4] = experiment: Incorporation of [3H]- thymidine into hormone independent MDA-MB-231 breast cancer cells; type: functional, cell-based; conditions: Homo sapiens
MCF7S [5] = experiment: Cell growth inhibition in hormone dependent MCF 7 breast cancer cells; type: functional, cell-based; conditions: Homo sapiens
Mus musculus [6] = species: Mus musculus; experiment: Uterotrophic effect in BDF1 mouse measured as([weight of uterus (mg)/body weight (g)] *100); type: functional
Method in brief: (§3)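 Female BDF1 mice carrying MXT ER+ mammary carcinoma were dosed in olive oil, sc, three times a week, for 6 weeks. At the end of therapy, uterotropic effect = [uterus dry weight (mg)/body weight (g)] × 100, given as mean ± SD and as T/C % versus control. Significance was by the U test.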

MDA-MB-231 [7] = experiment: Incorporation of [3H]- thymidine in hormone independent MDA-MB-231 breast cancer cells; type: functional, cell-based; conditions: Homo sapiens
MCF7S [8] = experiment: Incorporation of [3H]- thymidine in hormone dependent MCF-7 breast cancer cells; type: functional, cell-based; conditions: Homo sapiens
MDA-MB-231 [9] = experiment: Cell growth inhibition in hormone independent MDA-MB-231 breast cancer cells; type: functional, cell-based; conditions: Homo sapiens
Mus musculus [10] = experiment: Uterotrophic effect in BDF1 mouse at a dose of 13.4 mg/kg; type: functional, organism-based; parameters: dose 13.4 mg/kg; conditions: Uterus
Method in brief: (§4)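 Uterus of BDF1 mice in the MXT ER+ study. Equimolar dosing at 2 × 10⁻⁵ M/kg, sc in PEG 400/H₂O 1:1 three times a week (Mon/Wed/Fri). Uterine response = [uterus dry weight (mg)/body weight (g)] × 100, determined after 6 weeks of therapy; U test.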

[11] = Cell growth inhibition MXT-ER- breast cancer cells at a dose of 10.9 mg/kg; type: functional, organism-based; parameters: dose 10.9 mg/kg; conditions: Mus musculus, Cancer cell lines; method in brief: as §1
Mus musculus [12] = experiment: Median tumor weight of MXT (mammary carcinoma) ER+ determined at the end of 6 week therapy at a dose of 10.9 mg/kg; type: functional, organism-based; parameters: dose 10.9 mg/kg; method in brief: as §2
[13] = Cell growth inhibition MXT-ER+ breast cancer cells at a dose of 10.9 mg/kg; type: functional, organism-based; parameters: dose 10.9 mg/kg; conditions: Mus musculus, Cancer cell lines; method in brief: as §2
Mus musculus [14] = experiment: Uterotrophic effect in BDF1 mouse at a dose of 10.9 mg/kg; type: functional, organism-based; parameters: dose 10.9 mg/kg; conditions: Uterus; method in brief: as §4
Rattus norvegicus [15] = species: Rattus norvegicus; experiment: Percent change of in body weight at 7 day of therapy at a dose of 1.9 mg in DMBA - induced hormone dependent mammary carcinoma in rat; type: functional
[16] = Cell growth inhibition of MXT-ER+ breast cancer cells at a dose of 0.6 mg/kg (1.5*10e-6 M/kg); type: functional, organism-based; parameters: dose 0.6 mg/kg; conditions: Mus musculus, Cancer cell lines
Method in brief: (§5)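 MXT mammary carcinoma (hormone-dependent, ER+) in BDF1 mice. Doses given in olive oil, sc, three times a week, for 6 weeks. Median tumor weight was measured at the end of therapy and expressed as T/C %. Significance was by the Wilcoxon-Mann-Whitney U test.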

[17] = Cell growth inhibition of MXT-ER+ breast cancer cells at a dose of 1.8 mg/kg (4.6 *10e-6 M/kg); type: functional, organism-based; parameters: dose 1.8 mg/kg; conditions: Mus musculus, Cancer cell lines; method in brief: as §5
Mus musculus [18] = experiment: Uterotrophic effect in BDF1 mouse at a dose of 1.8 mg/kg (4.6 *10e-6 M/kg); type: functional, Uterus; method in brief: as §3
Rattus norvegicus [19] = species: Rattus norvegicus; experiment: Percent change of tumor area at 28 day of therapy at a dose of 1.9 mg in DMBA - induced hormone dependent mammary carcinoma in rat; type: functional
Method in brief: (§6)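 DMBA-induced, hormone-dependent mammary carcinoma in Sprague-Dawley rats. Dose is per kg body weight per day, given three times a week, sc, as suspension or solution in polyethylene glycol 400/H2O 1:1, for 4 weeks. Tumors were counted at start (B) and as new tumors (NT). Outcomes were scored as % complete remission (not palpable), partial remission, no change and progression, with % change in tumor area.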

[20] = Median tumor weight of MXT ER+ determined at the end of 6 week therapy at a dose of 0.6 mg/kg (1.5*10e-6 M/kg); type: functional, Mus musculus; method in brief: as §5
[21] = Median tumor weight of MXT ER+ determined at the end of 6 week therapy at a dose of 5.3 mg/kg (1.4*10e-5 M/kg); type: functional, Mus musculus; method in brief: as §5
Rattus norvegicus [22] = species: Rattus norvegicus; experiment: Percent of tumors with complete remission at a dose of 1.9 mg in DMBA - induced, hormone dependent mammary carcinoma in rat; type: functional; method in brief: as §6
Rattus norvegicus [23] = species: Rattus norvegicus; experiment: Percent of tumors with no change at a dose of 1.9 mg in DMBA - induced hormone dependent mammary carcinoma in rat; type: functional; method in brief: as §6
Mus musculus [24] = experiment: Uterotrophic effect in BDF1 mouse at a dose of 0.6 mg/kg (1.5*10e-6 M/kg); type: functional, Uterus; method in brief: as §3
[25] = Cell growth inhibition of MXT-ER+ breast cancer cells at a dose of 5.3 mg/kg ([…]); type: functional, organism-based; parameters: dose 5.3 mg/kg; conditions: Mus musculus, Cancer cell lines; method in brief: as §5
Rattus norvegicus [26] = species: Rattus norvegicus; experiment: Percent of tumors with partial remission at a dose of 1.9 mg in DMBA - induced, hormone dependent mammary carcinoma in rat; type: functional; method in brief: as §6
Rattus norvegicus [27] = species: Rattus norvegicus; experiment: Percent of tumors with progression at a dose of 1.9 mg in DMBA - induced hormone dependent mammary carcinoma in rat; type: functional; method in brief: as §6
[28] = Median tumor weight of MXT ER+ (mammary carcinoma) determined at the end of 6 week therapy at a dose of 0.6 mg/kg (1.5*10e-6 M/kg); type: functional, Mus musculus; method in brief: as §5
Rattus norvegicus [29] = species: Rattus norvegicus; experiment: No. of tumors occurring at a dose of 1.9 mg in DMBA - induced hormone dependent mammary carcinoma in rat; type: functional; method in brief: as §6
Rattus norvegicus [30] = species: Rattus norvegicus; experiment: No. of tumors at the beginning of the test at dose of 1.9 in DMBA - induced, hormone dependent mammary carcinoma in 8 rat; type: functional; method in brief: as §6

meso-7-PtCl2(2-Br) gave a T/C [1] of 65%, a T/C [2] of 12% and a Med tumor weight (Mus musculus [3]) of 57 mg. For the same compound, the ED50 (MDA-MB-231 [4]) was 1200 nM, the ED50 (MCF7S [5]) was 3100 nM and the T/C (MCF7S [5]) was 30%. It also gave an Effect (Mus musculus [6]) of 89.3, a T/C (MDA-MB-231 [7]) of 13% and an ED50 (MCF7S [8]) of 1400 nM. It also gave a T/C (MCF7S [8]) of 15%, an ED50 (MDA-MB-231 [9]) of 4300 nM and a T/C (MDA-MB-231 [9]) of 43%. For the same compound, the T/C (Mus musculus [10]) was 99%.
Work on meso-4-PtCl2(2-F) yielded a T/C [11] of 60%, a Med tumor weight (Mus musculus [12]) of 143 mg and an ED50 (MDA-MB-231 [4]) of 900 nM. The ED50 (MCF7S [5]) was 4800 nM, the T/C (MCF7S [5]) was 49% and the Effect (Mus musculus [6]) was 89.9. The T/C (MDA-MB-231 [7]) was 12%, the ED50 (MCF7S [8]) was 1500 nM and the T/C (MCF7S [8]) was 16%. For the same compound, the ED50 (MDA-MB-231 [9]) was 1500 nM, the T/C (MDA-MB-231 [9]) was 21% and the T/C [13] was 30%. It also gave a T/C (Mus musculus [14]) of 100%.
`NC(c1c(Cl)cc(O)cc1Cl)C(N)c1c(Cl)cc(O)cc1Cl` (stereo not drawn) showed a Change (Rattus norvegicus [15]) of -1.5%, a T/C [16] of less than 18% and a T/C [17] of less than 12%. The T/C (Mus musculus [18]) was 239%, the Change (Rattus norvegicus [19]) was 154% and the Med tumor weight [20] was 62.5 mg. The Effect (Mus musculus [6]) was 134 and 201, the Med tumor weight [21] was 61 mg and the Tumors (Rattus norvegicus [22]) was 11%. The Tumors (Rattus norvegicus [23]) was 7%, the T/C (Mus musculus [24]) was less than 158% and the T/C [25] was less than 12%. The Tumors (Rattus norvegicus [26]) was 4%, the Tumors (Rattus norvegicus [27]) was 78% and the Med tumor weight [28] was 91.5 mg. For the same compound, the No. of tumors (Rattus norvegicus [29]) was 3 and the No. of tumors (Rattus norvegicus [30]) was 26.
